In ChEMBL document CHEMBL4196006, “Aryl thiosemicarbazones for the treatment of trypanosomatidic infections” (Eur J Med Chem, 2018):
Calls of active or inactive are those of the source. The rule behind the calls is not given here.

Key:
[1] = test system: Trypanosoma brucei; test: Antitrypanosomal activity against Trypanosoma brucei Lister 427 bloodstream form assessed as parasite growth inhibition at 50 uM after 72 hrs by SYBR Green assay relative to control; type: functional
[2] = test system: Leishmania infantum; test: Antileishmanial activity against Leishmania infantum amastigote form assessed as parasite growth inhibition at 50 uM after 72 hrs by steady-Glo reagent based assay relative to control; type: functional; conditions: read-out: GI
How it was run: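 Intramacrophage L. infantum amastigotes in THP-1-derived macrophages, tested at 50 μM or in dose-response. Plates held 72 h at 37 °C, 5% CO2. Medium was replaced by PBS, macrophages lysed, and parasites read by Steady-Glo luminescence. High-content imaging gave host cell number, infection ratio (infected/total cells) and parasites per infected cell. Values are means of at least two independent experiments.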

[3] = test system: Trypanosoma cruzi; test: Antitrypanosomal activity against Trypanosoma cruzi amastigote form infected in human U2OS cells assessed as parasite growth inhibition at 50 uM after 72 hrs relative to control; type: functional; conditions: read-out: GI
How it was run: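 U2OS monolayers grown for 24 h, then infected with tissue-derived trypomastigotes of T. cruzi Y strain. Compounds were added 24 h after infection at 50 μM (single-point) or in dose-response, with 72 h exposure. Plates were fixed, stained and analysed by high-content imaging; activity was normalized to infected and non-infected controls. Means of at least two experiments; benznidazole as reference.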

[4] = test system: Trypanosoma brucei; test: Antitrypanosomal activity against Trypanosoma brucei Lister 427 bloodstream form at 10 uM after 72 hrs by resazurin dye-based assay relative to control; type: functional
[5] = test system: Trypanosoma brucei; test: Potentiation of methotrexate-induced antitrypanosomal activity against Trypanosoma brucei Lister 427 bloodstream form at 10 uM after 72 hrs by resazurin dye-based assay relative to control; type: functional
[6] = target: T1, CYP1A2 (Homo sapiens, UniProt P05177); test: Inhibition of human microsomal CYP1A2 expressed in baculovirus infected BTI-TN-5B1-4 cells at 10 uM incubated for 30 mins by luciferase assay relative to control; type: ADME
T1 sequence (P05177 whole entry): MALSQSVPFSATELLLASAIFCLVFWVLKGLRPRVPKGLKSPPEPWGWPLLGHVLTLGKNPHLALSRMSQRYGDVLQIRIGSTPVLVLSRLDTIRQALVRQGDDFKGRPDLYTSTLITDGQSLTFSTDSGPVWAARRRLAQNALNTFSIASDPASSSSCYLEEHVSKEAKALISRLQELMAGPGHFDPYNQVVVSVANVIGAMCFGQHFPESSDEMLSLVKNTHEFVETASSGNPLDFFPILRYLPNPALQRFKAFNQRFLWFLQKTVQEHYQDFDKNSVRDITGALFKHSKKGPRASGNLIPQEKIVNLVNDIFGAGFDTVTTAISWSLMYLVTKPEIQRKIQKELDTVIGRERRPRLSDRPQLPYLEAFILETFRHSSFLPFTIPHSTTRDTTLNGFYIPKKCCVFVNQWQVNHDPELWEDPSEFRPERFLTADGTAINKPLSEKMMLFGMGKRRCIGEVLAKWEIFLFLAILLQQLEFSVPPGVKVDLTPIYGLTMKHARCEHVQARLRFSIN
How it was run: (§1)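 CYP1A2, 2C9, 2C19, 2D6 and 3A4 in microsomes from baculovirus-infected insect cells, each with a P450-Glo luminogenic substrate. Inhibition read as loss of light; single-point at 10 μM, triplicate.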

[7] = test system: Trypanosoma brucei; test: Potentiation of methotrexate-induced antitrypanosomal activity against Trypanosoma brucei Lister 427 bloodstream form at 10 uM after 72 hrs by resazurin dye-based assay; type: functional
[8] = target: hERG (KCNH2) (Homo sapiens, UniProt Q12809); test: Inhibition of human ERG at 10 uM incubated for 2 hrs by fluorescence polarisation assay relative to control
[9] = target: CYP2C9 (Homo sapiens, UniProt P11712); test: Inhibition of human microsomal CYP2C9 expressed in baculovirus infected BTI-TN-5B1-4 cells at 10 uM incubated for 30 mins by luciferase assay relative to control; type: ADME; how it was run: as §1
[10] = target: CYP2C19 (Homo sapiens, UniProt P33261); test: Inhibition of human microsomal CYP2C19 expressed in baculovirus infected BTI-TN-5B1-4 cells at 10 uM incubated for 30 mins by luciferase assay relative to control; type: ADME; how it was run: as §1
[11] = target: CYP2D6 (Homo sapiens, UniProt P10635); test: Inhibition of human microsomal CYP2D6 expressed in baculovirus infected BTI-TN-5B1-4 cells at 10 uM incubated for 30 mins by luciferase assay relative to control; type: ADME; how it was run: as §1
[12] = target: CYP3A4 (Homo sapiens, UniProt P08684); test: Inhibition of human microsomal CYP3A4 expressed in baculovirus infected BTI-TN-5B1-4 cells at 10 uM incubated for 30 mins by luciferase assay relative to control; type: ADME; how it was run: as §1
[13] = target: Aurora kinase B (Homo sapiens, UniProt Q96GD4); test: Inhibition of recombinant full-length human aurora B kinase expressed in baculovirus system at 10 uM using MBP as substrate incubated for 45 mins by ADP-glo kinase assay; conditions: probe MBP
How it was run: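 Aurora B activity measured as ADP formation via coupled luciferase ADP-Glo luminescence; single-point at 10 μM, triplicate.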

[14] = Cytotoxicity against human 786-O cells assessed as inhibition of mitochondrial viability at 10 uM after 6 hrs by CMXRos staining based assay relative to control; type: cell-based, 786-0; conditions: read-out: INH
How it was run: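 Mitochondrial toxicity monitored by MitoTracker Red CMXRos uptake and high-content imaging; compound at 10 μM, triplicate.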

[15] = Cytotoxicity against human THP1 cells assessed as viable cells at 100 uM after 72 hrs by MTT assay relative to control; type: cell-based, THP-1; conditions: read-out: Activity
How it was run: (§2)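 THP-1-derived macrophages exposed to compounds for 72 h, tested at 100 μM or in dose-response; viability read by MTT colorimetric assay.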

[16] = Cytotoxicity against human U2OS cells assessed as viable cells at 50 uM after 72 hrs by MTT assay relative to control; type: cell-based; conditions: read-out: Activity
[17] = target: T2, Pteridine reductase, putative (Trypanosoma brucei) (UniProt Q581W1); test: Inhibition of Trypanosoma brucei PTR1 at 50 uM using H2B as substrate in presence of NADPH by photometric analysis relative to control
T2 sequence (whole entry): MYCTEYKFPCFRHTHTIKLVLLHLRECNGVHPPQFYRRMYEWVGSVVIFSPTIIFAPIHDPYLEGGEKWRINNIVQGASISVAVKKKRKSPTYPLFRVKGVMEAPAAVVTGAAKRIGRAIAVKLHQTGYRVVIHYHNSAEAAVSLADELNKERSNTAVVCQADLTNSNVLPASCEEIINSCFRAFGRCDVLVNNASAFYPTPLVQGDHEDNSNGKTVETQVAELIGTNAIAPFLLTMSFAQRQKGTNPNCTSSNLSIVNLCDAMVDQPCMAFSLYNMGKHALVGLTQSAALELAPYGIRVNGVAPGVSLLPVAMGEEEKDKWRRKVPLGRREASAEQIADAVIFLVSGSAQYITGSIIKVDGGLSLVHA

[18] = target: T3, Pteridine reductase 1 (Leishmania major) (UniProt Q01782); test: Inhibition of Leishmania major PTR1 at 50 uM using H2B as substrate in presence of NADPH by photometric analysis relative to control
T3 sequence (whole entry): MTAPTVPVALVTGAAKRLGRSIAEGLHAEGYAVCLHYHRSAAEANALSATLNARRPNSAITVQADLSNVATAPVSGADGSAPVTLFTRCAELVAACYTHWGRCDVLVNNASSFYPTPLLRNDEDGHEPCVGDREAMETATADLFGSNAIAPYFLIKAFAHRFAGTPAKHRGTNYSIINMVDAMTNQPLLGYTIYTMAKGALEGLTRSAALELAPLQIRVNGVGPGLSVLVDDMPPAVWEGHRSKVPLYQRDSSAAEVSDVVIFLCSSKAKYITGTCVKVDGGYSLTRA

[19] = test system: A549; test: Cytotoxicity against human A549 cells assessed as growth inhibition at 10 uM after 48 hrs by CellTiter-Glo assay relative to control; values are per cent of control; conditions: a549, 48 h, 10 µM
[20] = Cytotoxicity against human WI38 cells assessed as growth inhibition at 10 uM after 48 hrs by CellTiter-Glo assay relative to control; values are per cent of control; conditions: WI38 cells
[21] = test system: Trypanosoma brucei; test: Antitrypanosomal activity against Trypanosoma brucei Lister 427 bloodstream form at 4 uM after 72 hrs by resazurin dye-based assay relative to control; type: functional
[22] = test system: THP-1; test: Cytotoxicity against human THP1 cells assessed as decrease in viable cells after 72 hrs by MTT assay; type: cell-based; conditions: thp-1, 72 h; how it was run: as §2
[23] = target: Cytochrome P450 2C9 (Homo sapiens, UniProt P11712); test: Inhibition of human microsomal CYP2C9 expressed in baculovirus infected BTI-TN-5B1-4 cells incubated for 30 mins by luciferase assay
[24] = target: Cytochrome P450 3A4 (Homo sapiens, UniProt P08684); test: Inhibition of human microsomal CYP3A4 expressed in baculovirus infected BTI-TN-5B1-4 cells incubated for 30 mins by luciferase assay; type: ADME
[25] = test system: U2OS; test: Cytotoxicity against human U2OS cells assessed as decrease in viable cells after 72 hrs by cell number count in anti-T. cruzi high content imaging assay; conditions: u2os, 72 h
[26] = Cytotoxicity against human A549 cells assessed as growth inhibition at 10 uM after 48 hrs by CellTiter-Glo assay relative to control; values are per cent of control; conditions: A549 cells
[27] = test system: WI-38; test: Cytotoxicity against human WI38 cells assessed as growth inhibition at 10 uM after 48 hrs by CellTiter-Glo assay relative to control; values are per cent of control; conditions: wi-38, 48 h, 10 µM

Sequence of CYP3A4 (P08684 whole entry): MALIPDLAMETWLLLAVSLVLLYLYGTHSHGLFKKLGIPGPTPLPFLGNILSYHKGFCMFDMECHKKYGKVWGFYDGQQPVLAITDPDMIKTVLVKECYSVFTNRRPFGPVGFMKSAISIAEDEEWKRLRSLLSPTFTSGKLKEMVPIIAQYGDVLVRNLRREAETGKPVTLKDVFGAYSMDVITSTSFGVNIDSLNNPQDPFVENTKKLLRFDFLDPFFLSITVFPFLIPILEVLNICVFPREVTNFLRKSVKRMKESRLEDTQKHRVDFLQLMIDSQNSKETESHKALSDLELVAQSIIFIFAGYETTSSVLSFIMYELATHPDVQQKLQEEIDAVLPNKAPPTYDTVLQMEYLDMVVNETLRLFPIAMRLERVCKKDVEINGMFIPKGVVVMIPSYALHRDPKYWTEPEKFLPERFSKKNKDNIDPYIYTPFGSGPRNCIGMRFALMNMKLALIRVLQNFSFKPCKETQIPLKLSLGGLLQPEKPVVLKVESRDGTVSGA
Sequence of CYP2C9 (P11712 whole entry): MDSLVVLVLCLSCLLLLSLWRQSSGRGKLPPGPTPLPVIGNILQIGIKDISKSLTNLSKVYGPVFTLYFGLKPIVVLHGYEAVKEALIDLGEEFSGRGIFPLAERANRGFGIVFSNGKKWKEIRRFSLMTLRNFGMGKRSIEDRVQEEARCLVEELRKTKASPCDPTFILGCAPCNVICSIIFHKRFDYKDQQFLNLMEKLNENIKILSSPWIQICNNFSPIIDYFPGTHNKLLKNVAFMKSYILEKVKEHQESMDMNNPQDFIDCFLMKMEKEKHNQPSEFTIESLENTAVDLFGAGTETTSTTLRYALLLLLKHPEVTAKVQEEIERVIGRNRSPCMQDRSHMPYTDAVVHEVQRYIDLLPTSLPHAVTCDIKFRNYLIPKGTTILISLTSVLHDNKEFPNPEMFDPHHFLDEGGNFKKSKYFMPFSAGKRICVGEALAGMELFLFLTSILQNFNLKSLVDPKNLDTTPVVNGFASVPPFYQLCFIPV
Sequence of Aurora kinase B (Q96GD4 whole entry): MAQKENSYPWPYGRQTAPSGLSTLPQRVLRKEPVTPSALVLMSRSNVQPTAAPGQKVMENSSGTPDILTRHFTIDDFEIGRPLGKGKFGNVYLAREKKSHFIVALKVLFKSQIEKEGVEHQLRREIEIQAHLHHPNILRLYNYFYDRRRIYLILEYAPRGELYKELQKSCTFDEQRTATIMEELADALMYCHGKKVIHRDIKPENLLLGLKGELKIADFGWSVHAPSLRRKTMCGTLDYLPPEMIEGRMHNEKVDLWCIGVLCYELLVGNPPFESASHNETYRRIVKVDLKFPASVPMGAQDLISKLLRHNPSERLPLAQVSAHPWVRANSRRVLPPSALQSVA
Sequence of CYP2C19 (P33261 whole entry): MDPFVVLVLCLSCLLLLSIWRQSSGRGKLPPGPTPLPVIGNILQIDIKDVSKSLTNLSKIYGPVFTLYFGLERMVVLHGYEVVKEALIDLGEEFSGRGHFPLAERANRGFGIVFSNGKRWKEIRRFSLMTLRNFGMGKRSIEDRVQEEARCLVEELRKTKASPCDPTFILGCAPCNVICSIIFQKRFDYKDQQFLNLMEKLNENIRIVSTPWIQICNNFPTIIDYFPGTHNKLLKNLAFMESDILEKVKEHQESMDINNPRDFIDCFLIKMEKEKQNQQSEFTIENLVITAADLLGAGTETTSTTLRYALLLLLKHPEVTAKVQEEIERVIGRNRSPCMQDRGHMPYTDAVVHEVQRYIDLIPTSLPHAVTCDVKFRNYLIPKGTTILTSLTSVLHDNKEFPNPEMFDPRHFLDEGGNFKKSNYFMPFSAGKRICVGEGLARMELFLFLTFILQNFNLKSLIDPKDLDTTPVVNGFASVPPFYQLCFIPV
Sequence of hERG (KCNH2) (Q12809 whole entry): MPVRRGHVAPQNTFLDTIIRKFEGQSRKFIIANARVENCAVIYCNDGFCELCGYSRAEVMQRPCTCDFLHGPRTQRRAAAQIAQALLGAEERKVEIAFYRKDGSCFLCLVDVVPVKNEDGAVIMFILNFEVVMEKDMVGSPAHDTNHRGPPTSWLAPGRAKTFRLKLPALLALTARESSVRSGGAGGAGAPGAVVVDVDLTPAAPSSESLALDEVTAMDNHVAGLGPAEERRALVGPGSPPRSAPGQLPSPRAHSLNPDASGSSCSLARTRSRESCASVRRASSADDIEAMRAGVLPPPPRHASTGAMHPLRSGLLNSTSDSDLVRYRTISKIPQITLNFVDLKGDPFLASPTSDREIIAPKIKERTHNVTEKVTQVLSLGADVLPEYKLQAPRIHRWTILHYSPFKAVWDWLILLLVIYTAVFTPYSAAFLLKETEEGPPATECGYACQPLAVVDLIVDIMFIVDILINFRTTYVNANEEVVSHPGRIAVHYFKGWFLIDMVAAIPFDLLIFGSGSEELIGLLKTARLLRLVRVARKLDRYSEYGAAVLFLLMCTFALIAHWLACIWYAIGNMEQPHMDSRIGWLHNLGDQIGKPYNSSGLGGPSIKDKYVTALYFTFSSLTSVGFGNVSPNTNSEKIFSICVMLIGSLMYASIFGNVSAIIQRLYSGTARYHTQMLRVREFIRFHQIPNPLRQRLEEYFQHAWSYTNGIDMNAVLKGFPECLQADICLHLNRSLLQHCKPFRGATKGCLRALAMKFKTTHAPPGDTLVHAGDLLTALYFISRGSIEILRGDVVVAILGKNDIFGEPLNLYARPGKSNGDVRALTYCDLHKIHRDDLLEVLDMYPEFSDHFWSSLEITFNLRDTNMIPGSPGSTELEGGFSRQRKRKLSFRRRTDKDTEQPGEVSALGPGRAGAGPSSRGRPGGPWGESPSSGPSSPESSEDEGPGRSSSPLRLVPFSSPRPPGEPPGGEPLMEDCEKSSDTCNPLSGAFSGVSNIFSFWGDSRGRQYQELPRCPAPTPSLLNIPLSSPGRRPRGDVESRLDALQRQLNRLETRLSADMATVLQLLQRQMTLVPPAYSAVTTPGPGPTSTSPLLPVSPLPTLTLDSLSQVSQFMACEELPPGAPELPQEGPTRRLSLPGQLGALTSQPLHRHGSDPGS
Sequence of CYP2D6 (P10635 whole entry): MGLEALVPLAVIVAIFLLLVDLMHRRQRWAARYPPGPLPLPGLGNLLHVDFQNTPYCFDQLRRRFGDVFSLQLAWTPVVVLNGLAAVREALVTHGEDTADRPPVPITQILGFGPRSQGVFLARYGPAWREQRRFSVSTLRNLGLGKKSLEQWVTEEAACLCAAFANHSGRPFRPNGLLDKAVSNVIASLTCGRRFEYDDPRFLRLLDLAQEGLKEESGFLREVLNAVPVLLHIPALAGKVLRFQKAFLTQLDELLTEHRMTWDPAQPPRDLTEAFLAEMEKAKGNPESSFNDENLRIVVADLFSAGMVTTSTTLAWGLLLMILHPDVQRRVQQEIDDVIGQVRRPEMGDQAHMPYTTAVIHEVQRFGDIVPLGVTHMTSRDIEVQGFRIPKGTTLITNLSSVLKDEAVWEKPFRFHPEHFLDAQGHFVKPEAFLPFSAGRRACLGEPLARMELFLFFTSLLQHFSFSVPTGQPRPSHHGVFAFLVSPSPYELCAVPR
Sequence of Cytochrome P450 3A4 (P08684 whole entry): as the sequence (P08684 whole entry) above
Sequence of Cytochrome P450 2C9 (P11712 whole entry): as the sequence (P11712 whole entry) above

| Structure (SMILES) | inhibition at 0.5 h, 10 µM [6] [%] | inhibition at 0.5 h, 10 µM [9] [%] | inhibition at 0.5 h, 10 µM [10] [%] | inhibition at 0.5 h, 10 µM [11] [%] | inhibition at 0.5 h, 10 µM [12] [%] | inhibition at 0.75 h, 10 µM [13] [%] | inhibition [17] | inhibition [18] [%] | growth inhibition (GI) [1] | inhibition of growth at 50 µM [2] [%] | inhibition of growth at 50 µM [3] [%] | Activity [4] [%] | Activity [5] [%] | PF [7] | inhibition at 2 h, 10 µM [8] [%] | cytotoxicity at 6 h, 10 µM [14] [%] | viability at 72 h, 100 µM [15] [%] | viability at 72 h, 50 µM [16] [%] | cell growth (% of control) [19] [%] | cell growth (% of control) at 48 h, 10 µM [20] [%] | also measured |
| --- | --- | --- | --- | --- | --- | --- | --- | --- | --- | --- | --- | --- | --- | --- | --- | --- | --- | --- | --- | --- | --- |
| CN(Cc1cnc2nc(N)nc(N)c2n1)c1ccc(C(=O)N[C@@H](CCC(=O)O)C(=O)O)cc1 [METHOTREXATE] |  |  |  |  |  |  |  |  |  |  |  |  |  |  |  |  |  |  |  |  | Activity [21]: 24.25% |
| O=C(Cn1ccnc1[N+](=O)[O-])NCc1ccccc1 [BENZNIDAZOLE] |  |  |  |  |  |  |  |  |  |  |  |  |  |  |  |  |  |  |  |  | CC50 [22]: Non-Toxic; IC50 [23]: > 100 µM; IC50 [24]: 98.2 µM; CC50 [25]: Non-Toxic |
| COc1cccc(OC)c1/C=N/NC(N)=S | 34.3 | -9.43 | -44.2 | 0.08 | -14.8 | -18.2 | 4.77% | 4.04 | inactive | 25.3 | 74.3 | 8.83 | 21.83 | 0.66 | -1.27 | -12.3 | 76.8 | 21.7 | 162.27 | 114 |  |

More lines, main results first:

| inhibition at 0.5 h, 10 µM [6] [%] | inhibition at 0.5 h, 10 µM [9] [%] | inhibition at 0.5 h, 10 µM [10] [%] | inhibition at 0.5 h, 10 µM [11] [%] | inhibition at 0.5 h, 10 µM [12] [%] | inhibition at 0.75 h, 10 µM [13] [%] | inhibition [17] | inhibition [18] [%] | Structure (SMILES) | growth inhibition (GI) [1] | inhibition of growth at 50 µM [2] [%] | inhibition of growth at 50 µM [3] [%] | Activity [4] [%] | Activity [5] [%] | PF [7] | inhibition at 2 h, 10 µM [8] [%] | cytotoxicity at 6 h, 10 µM [14] [%] | viability at 72 h, 100 µM [15] [%] | viability at 72 h, 50 µM [16] [%] | cell growth (% of control) [19] [%] | cell growth (% of control) at 48 h, 10 µM [20] [%] | also measured |
| --- | --- | --- | --- | --- | --- | --- | --- | --- | --- | --- | --- | --- | --- | --- | --- | --- | --- | --- | --- | --- | --- |
| 61.6 | -4.92 | -40.6 | -2.93 | -13.9 | -22.8 | 14.8% | 10.6 | NC(=S)N/N=C/c1ccccc1[N+](=O)[O-] | inactive | 30.6 | 27.4 | 1.5 | 29.17 | 1.13 | -1.03 | -3.98 | 59.7 | 20.4 | 158.95 | 120 |  |
| 98.4 | 10 | 21.7 | 57.9 | 22.8 | 0.89 | inactive | 5.85 | CN(C)c1ccc(/C=N/N=C(/N)S)c2ccccc12 |  | 58.3 | 8.05 | 26.17 | 63.83 | 1.27 | 43 | -1.7 | 9.31 | 99.5 |  |  | inhibition of growth at 50 µM ([1]; Lister 427, 72 h, read-out: GI): 6.33%; cell growth (% of control) at 48 h, 10 µM [26]: 122%; cell growth (% of control) [27]: 162.08% |
